A short description of this data set: Toxicity liver stage against HepG2, at 10uM. It is filed as cell-based. The settings on record: human, HepG2-A16-CD81EGFP cells; read-out: INHIBITION
More on the design: test concentration 10 uM, cell line HepG2-A16-CD81EGFP. Summed up:
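Uninfected HepG2-A16-CD81EGFP cells, 3 × 10^3 per well, 1536-well, plated on prespotted compound at 10 μM final, parasite-free screening media added to match infected plates; puromycin 10 μM positive, DMSO 0.5% negative; run in parallel with 48 h PbLuc assay at 37 °C, 5% CO2; viability by CellTiter-Glo luminescence, normalized to controls.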
With `CC(C)c1sc(Cl)nc1C(=O)NCc1ccncc1`, the cytotoxicity at 10 µM stood at 0.649%. For `c1cncc(CNCCc2cccs2)c1`, the cytotoxicity at 10 µM is -5.68%. For `COc1ccc(C[C@H]2CN(C(=O)c3cc(C)no3)CC[C@H]2OC)cc1`, the cytotoxicity at 10 µM was determined as 6%.

Regarding `O=C(Nc1cnccn1)[C@@H]1COC[C@H]2CN(c3ncc(F)cn3)C[C@H]21`, the cytotoxicity at 10 µM is -11.7%. In the case of `CN(Cc1ccncc1)C1CCC[C@@H]2CN(c3ncccn3)C[C@H]12` (some centres undefined) it was -3.21%. In the case of `O=C([C@@H]1CC[C@@H]2[C@@H](CCN2Cc2ccncc2)O1)N1CCCCO1` it was -3.75%; in that of `Cc1ccc(N2CCCC3(COCCN(c4cnccn4)C3)C2)nn1` (centres undefined), -139%. Then `COCCC(=O)N1CCC2(CCCN2Cc2ccccc2)C1` (centres undefined), with 10.4%; and `CC(C)OCCCNC(=O)CC1(Cn2cnnn2)CCCCC1`, with 9.18%; and `COc1ccc(Cl)cc1CNCCCn1ccnc1`, with 8.32%. With `COCCNC(=O)C1CCCN(c2ccc3nncn3n2)C1` (centres undefined), the cytotoxicity at 10 µM is -0.302%. In the case of `O=c1[nH]c2c(c(=O)n1C1CCCCC1)CCC2Nc1ccccc1` (centres undefined) it was 0.795%; in that of `Cc1nc(N2CCCC2)nc2c1CCN(C(=O)CC1CC1)CC2`, -9.6%. Then `Cn1nc(C(=O)NN2CCOCC2)c(Cl)c1C(F)(F)F`, with 2.99%; and `Cn1nc(C(=O)NC2CCCC2)cc1NC(=O)C1CC1`, with 0.754%. In the case of `CSc1ncnc(NCc2ccccc2F)c1C#N` it was 1.67%; in that of `CC1CCCN(C(=O)c2ccc(-c3ccco3)o2)C1` (centres undefined), 4.23%.

With `Cc1nn(C)c(C)c1-c1cnc(CC2CCNC2)cn1` (centres undefined), the cytotoxicity at 10 µM is -8.41%.

In the case of `Cc1sc2c(C3CCCN(S(C)(=O)=O)C3)nc(C)n2c1C` (centres undefined), the cytotoxicity at 10 µM is -33%. With `c1cncc(CN2CCCC(c3nnc(-c4cnccn4)o3)C2)c1` (centres undefined), the cytotoxicity at 10 µM is -7.36%. Then `O=C(c1cc(C2CCCCN2C(=O)C2CCC2)n[nH]1)N1CCOCC1` (centres undefined), with -14%; and `COCC(=O)N1CCC(c2n[nH]c3nccnc23)CC1`, with -8.38%. Then `O=C(CCNc1ccc(Br)cn1)NCc1ccncc1`, with -0.222%. Then `Cc1c(C(=O)N(C)CC(F)(F)F)nnn1-c1ccccc1Cl`, with -1.58%; and `CC(NS(=O)(=O)N(C)C)c1cccc(-n2cccn2)c1` (centres undefined), with -1.46%; and `O=C(NCC(O)c1cccc(F)c1)c1sccc1OC(F)F` (centres undefined), with 0.547%.

For the compound `CC(C)Cn1cnc(S(=O)(=O)Nc2cccnc2-n2cccn2)c1`, the cytotoxicity at 10 µM was -1.75%.

Regarding `CNC(=O)CN1CCC(CN(C)Cc2ccncc2Cl)CC1`, the cytotoxicity at 10 µM was -2.87%.

In the case of `CCc1noc(C(C)N2CCC(NS(=O)(=O)c3ccccc3)CC2)n1` (centres undefined), the cytotoxicity at 10 µM was 7.87%. For the compound `NC(=O)C(NCc1ccc(Cl)s1)c1ccccc1` (centres undefined), the cytotoxicity at 10 µM came to 2.8%. Then `N#CCCN(CC1CC1)S(=O)(=O)c1cccc(Cl)c1`, with 9.09%. With `Cc1ccc(-c2cc(CNC(=O)NC3CCCCNC3=O)on2)cc1` (centres undefined), the cytotoxicity at 10 µM was -145%. Then `Cc1cc(Cn2cc(C#N)c(=O)c3ccccc32)on1`, with 8.83%; and `CCOc1ccc2cc(C(=O)NCCNc3ccc(C)nn3)[nH]c2c1`, with 1.64%.

For `O=C(NC1CCS(=O)(=O)c2ccccc21)c1sccc1C1CC1` (centres undefined), the cytotoxicity at 10 µM was determined as 3.63%. Then `CCOc1cc(F)ccc1NC(=O)N(C(C)CS(C)(=O)=O)C1CC1` (centres undefined), with 4.11%; and `Cc1ccc(S(=O)(=O)N2CC(C)Oc3ncccc32)c(F)c1` (centres undefined), with 3.43%; and `CS(=O)(=O)NC1CCN(C(=O)c2ccc(F)cc2)CC1`, with 2.3%.

As to `COc1ccc(NC(=O)NC(C)c2nc[nH]n2)cc1Cl` (centres undefined), the cytotoxicity at 10 µM was 0.0264%. Regarding `CCSc1cc(C(=O)NCCNC(=O)N(C)C)ccn1`, the cytotoxicity at 10 µM was -3.63%. In the case of `Cc1cc(NC(=O)C(c2cccc(F)c2)N2CCOCC2)sn1` (centres undefined) it was -3.98%; in that of `CN(Cc1cnn(C)c1)C(=O)NCC1CCS(=O)(=O)C1` (centres undefined), 10.3%; in that of `Cc1n[nH]c(C2CN(C(=O)CCCn3cccn3)CCO2)n1` (centres undefined), -0.138%. Then `N#CC1(C(=O)NCc2ccc(F)cc2)CCCC1`, with 7.57%. With `COc1ccnc(NC(=O)c2cnccn2)c1`, the cytotoxicity at 10 µM was determined as 7.97%. On to `COCCN1CC(C(=O)Nc2ccc3c(c2)CCC(=O)N3C)CC1=O` (centres undefined), for which the cytotoxicity at 10 µM amounted to 6.18%. In the case of `CCC1CN(CC(=O)NCCOC)CCO1` (centres undefined) it was -12.9%; in that of `CCN(CC)C(=O)c1ccc(CNc2ncc(C#N)cc2Cl)cc1`, 5.87%; in that of `CC(C)(CCS(C)(=O)=O)CNC(=O)NC1CCCC1(C)C` (centres undefined), 6.7%.

For the compound `CC(C)CCNc1nnc(C(C)C)s1`, the cytotoxicity at 10 µM is -10.6%. In the case of `CN(C)S(=O)(=O)NCC1CCN(Cc2ccccc2F)CC1` it was -0.768%; in that of `O=C(NCCc1nncn1C1CC1)c1cc2ccccn2c1`, -1.87%; in that of `CN(CC(=O)NC(C)(C#N)C1CC1)Cc1nc2ccccc2n1C` (centres undefined), -3.72%. Then `Cc1ccc2nc(NCCN3CCOCC3)n(C)c(=O)c2c1`, with 9.26%; and `COc1ccc(F)c(NCc2ccc(C(=O)N(C)C)[nH]2)c1`, with 7.31%; and `Cc1ccc(NC(=O)NC(C)C(=O)N2CCS(=O)(=O)CC2)cc1` (centres undefined), with -5.1%. Then `Cc1n[nH]c(C2CN(CC(=O)NCCc3ccsc3)CCO2)n1` (centres undefined), with -0.524%; and `Cc1cc(C)c2[nH]c(C(=O)NCCN3CCCC3=O)c(C)c2c1`, with 2.49%. For the compound `CC(C)c1nccc(-c2nccn2CCN(C)S(C)(=O)=O)n1`, the cytotoxicity at 10 µM worked out at 7.53%.

As to `Cc1ccsc1[C@@H]1CCN(C(=O)Cc2ccc(O)cc2)C[C@H]1O`, the cytotoxicity at 10 µM is -2.59%. Then `CCCc1nc(CN(CC)Cc2ccc(S(C)(=O)=O)cc2)no1`, with -16.9%.

`CCC(C)N(Cc1ccsc1)C(=O)c1ccc2[nH]nnc2c1` (centres undefined): the cytotoxicity at 10 µM turned out to be 13.3%.

As for `Cn1c(Cn2ccnc2)nnc1C1CCN(C(=O)c2ccncc2)CC1`, the cytotoxicity at 10 µM is -106%. With `CCc1ccccc1CN1CCN(Cc2ncc[nH]2)[C@H]2CS(=O)(=O)C[C@H]21`, the cytotoxicity at 10 µM came out at 2.03%. In the case of `CC1=C(C(=O)NCCc2n[nH]c3c2CCCC3)C(C)NC(=O)N1` (centres undefined) it was -3.51%. In the case of `CCN(C(=O)c1c(Cl)cnn1CC)C(C)C(N)=O` (centres undefined) it was -16.1%. Then `CCCc1nc(C(=O)NCc2cccnc2-n2cncn2)cs1`, with -148%; and `c1cncc(NCCNC2CCSCC2)c1`, with -0.307%.

For `CCc1nn(C)c(Cl)c1CN(CC)Cc1cnn(CC)c1`, the cytotoxicity at 10 µM came out at 4.36%.

In the case of `CN1CCN(S(=O)(=O)NCC2COc3ccccc3C2)CC1` (centres undefined), the cytotoxicity at 10 µM was -3.33%. Then `CCCn1ncnc1C(C)NC(=O)C1CCN(C(C)C)CC1` (centres undefined), with -139%; and `Cc1nc(CCCN2CCOCC2)n(Cc2ccc(F)cc2)n1`, with 1.69%. In the case of `CCOc1ccccc1CN(C)C(=O)CN1C(=O)OC[C@@H]1C(C)C` it was -2.24%; in that of `CC[C@H]1CN(C(=O)CCn2c(C)cccc2=O)CC[C@@]1(C)O`, 8.51%; in that of `O=C(O)c1cc(-c2cccnc2)cc(S(=O)(=O)N2CCCCCC2)c1`, -2.88%. Turning to `CN1CCN(C2CCN(CCOc3ccccc3F)CC2)C1=O`, the cytotoxicity at 10 µM amounted to 0.174%.

Consider `COCc1ccc(CNc2cncc(-n3cccn3)n2)cc1`, for which the cytotoxicity at 10 µM came out at 6%.

For the compound `Cc1nccn1C1CCCN(C(=O)c2ccc(N(C)C)nn2)C1` (centres undefined), the cytotoxicity at 10 µM was -17.7%. Then `CCOc1ncccc1NC(=O)N1CCN(CC(=O)NC)CC1`, with -2.66%. Take `COc1ncccc1CNC(=O)c1cc(Cl)ccn1`: the cytotoxicity at 10 µM is -7.51%.

As to `CC(Cc1ccco1)NC(=O)Nc1ccc(N(C)C)nc1` (centres undefined), the cytotoxicity at 10 µM is -7.22%. In the case of `Cc1nc(C)n(CC2CCCN2CCc2ccncc2)n1` (centres undefined) it was -7.3%. As for `CCOCCN1CCN(Cc2csc(-c3cnn(C)c3)n2)CC1`, the cytotoxicity at 10 µM was -4.95%. In the case of `CC(C)CCc1nc(CNCC2CN(C)CCO2)cs1` (centres undefined) it was -15.2%. In the case of `CC(C)c1n[nH]c(C2CN(CCc3cccs3)CCO2)n1` (centres undefined) it was -4.57%; in that of `Cc1ccc(C(=O)NC2CCN(C(=O)Nc3ccccn3)CC2)s1`, -4.54%; in that of `CCCN1CCN(C(=O)Cc2nc(-c3ccco3)oc2C)CC1`, -6.14%. Then `NC(=O)C1CN(C(=O)Nc2ccccc2N2CCCCCC2)CCO1` (centres undefined), with -6.31%; and `Cc1ccc(CN[C@@H]2COC[C@H]2Cc2cc(C)no2)cc1`, with -23.2%; and `CC(C)N(C)Cc1cnc2n1CCN(Cc1cccc(F)c1)C2`, with -2.92%.

`COCCNC(=O)c1cc(-c2cc[nH]n2)n2ccccc12`: the cytotoxicity at 10 µM worked out at 10.4%.

For `O=C1CC2(CCN(Cc3ccccn3)C2)CN1c1cccnc1` (centres undefined), the cytotoxicity at 10 µM is -8.75%. Then `COc1ccc(C(NCc2ccc(C#N)cc2)C2CC2)cc1` (centres undefined), with 7.18%; and `CCn1nnc2c1C(COCCN(C)C)CN(Cc1ccc(C)s1)C2` (centres undefined), with 4.44%. Then `CN(C)C1CC2(CCN(C(=O)c3csnn3)CC2)c2ccccc21` (centres undefined), with -138%. In the case of `NC(C(=O)N1CCSc2ccccc2C1)c1ccccc1` (centres undefined) it was 4.59%; in that of `c1csc(CN2Cc3nccn3CC(Cn3cncn3)C2)c1` (centres undefined), -136%; in that of `O=C1CCC2(CCN(Cc3ccc(F)cc3)CC2)N1CCN1CCCC1`, -4.72%. In the case of `CCc1nccn1CC(=O)N1C[C@@H]2CC[C@H]1CN(c1ncccn1)C2`, the cytotoxicity at 10 µM was -7.9%.

Source of the values: ChEMBL document CHEMBL4513216, “Probing the Open Global Health Chemical Diversity Library for Multistage-Active Starting Points for Next-Generation Antimalarials” (ACS Infect Dis, 2020).
